Results as given in the RNAGym collection of RNA variant scans (doi:10.1126/science.aae0568).
This sample holds only a part of the variants without activity.

B1: tRNA (parent)
chain: GUUCCGUUGGCGUAAUGGUAACGCGUCUCCCUCCUAAGGAGAAGACUGCGGGUUCGAGUCCCGUACGGAACG

Variants of: B1
Assay: yeast fitness relative to wild type (ratio to wild type); higher = fitter; tRNA-Arg(CCU), competitive growth, 37 C, YPD
How it was run: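 Start and end populations of a pooled competition were compared by 100-nucleotide paired-end sequencing of gene amplicons. The Saccharomyces cerevisiae strains carried tRNA-Arg(CCU) gene variants at the native genomic locus, synthesised with a 3% per-site mutation rate at 69 sites, and competed in YPD at 37°C for 24 hours in six parallel replicates. Darwinian fitness relative to wild type was based on the change in genotype frequencies. Genotypes required ≥ 100 starting reads, and estimates < 0.5 were set to 0.5.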

Row | Variant | yeast fitness
1 | U2C U64G C66A | ≤ 0.5
2 | U2C C29A C31A A40U C49U | 0.554
3 | U2C G38A | 0.901
4 | U2G C4U C62U G68U | ≤ 0.5
5 | U2C C27G U28A C61U | ≤ 0.5
6 | U2C C24U A57U | ≤ 0.5
7 | U2G A40G G41C C60G | 0.688
8 | U2G A40C A65G C66G | ≤ 0.5
9 | U2C G6C C11G A15C G25C C27G C30G G38C | ≤ 0.5
10 | U2C C29U A37G A65G | ≤ 0.5
11 | U2C G18A A36C A45U C49G | ≤ 0.5
12 | U2C A57U C62U U64C | ≤ 0.5
13 | U2C G12C A14G C29U U59G G63C | ≤ 0.5
14 | U2G C5A A57U | ≤ 0.5
15 | U2C C5U A40U G50A | ≤ 0.5
16 | U2G A14U C22G C30G G58A | ≤ 0.5
17 | U2C G51C | 0.687
18 | U2C G51A | 0.822
19 | U2C C27G U28A A43U C61A C62U A65U A69C | ≤ 0.5
20 | U2C G25A G52A | ≤ 0.5
21 | U2G A21G C49U | 0.708
22 | U2G A20C G38A | ≤ 0.5
23 | U2C U54A | 0.612
24 | U2C U16G | 0.96

Row | Variant | yeast fitness
25 | U2C C24G C61G | ≤ 0.5
26 | U2C G56C | 0.727
27 | U2G C4U C27A C66A | ≤ 0.5
28 | U2C U28G A43U G56C A57U G67A | ≤ 0.5
29 | U2C U13A G39C C60G | ≤ 0.5
30 | U2C G18A U28C A42C G56C A65C | 0.61
31 | U2G A15U C62A | 0.613
32 | U2G C4A G38C G50A | 0.713
33 | U2C C55G G56C A69U | ≤ 0.5
34 | U2C U19C U59A | 0.582
35 | U2G A45U G67C | ≤ 0.5
36 | U2C C66U | 0.968
37 | U2G A20C G25A A69C | ≤ 0.5
38 | U2C G44A A70C | 0.884
39 | U2C G39A G44A | 0.66
40 | U2G C11G A36C C61G G63A | ≤ 0.5
41 | U2C U3C C34U G63A | ≤ 0.5
42 | U2C U53A | 0.7
43 | U2C U16A G67C | 0.644
44 | U2G C5A | 0.725
45 | U2C C24G C29U C62G C66A | ≤ 0.5
46 | U2C U16A G38C G63A | 0.552
47 | U2C C11U G68A | 0.544
48 | U2C G6A C31U C49U | 0.641

Row | Variant | yeast fitness
49 | U2C U47A U64A | ≤ 0.5
50 | U2G A65C | 0.897
51 | U2C C22G G51C A70G | ≤ 0.5
52 | U2G A20C C27U C46A | 0.614
53 | U2G C11G A20U C24G A42G | ≤ 0.5
54 | U2G C11U G52C C55G A70G | ≤ 0.5
55 | U2G A42U | 0.804
56 | U2G C4A C22U U28G A42U G68U | ≤ 0.5
57 | U2G C4U A36G A45U | 0.537
58 | U2C C11U G25U C29U G39A | ≤ 0.5
59 | U2G A15U C24G U53A U64A | ≤ 0.5
60 | U2C G48C C49U U53C | ≤ 0.5
61 | U2C U35A C60A | ≤ 0.5
62 | U2C C60A C66U | 0.576
63 | U2G A57U | 0.66
64 | U2G A57G | 0.82
65 | U2C C4U A36G G44C | 0.615
66 | U2G A14C A42C C49U A65C | ≤ 0.5
67 | U2C C4A C11U C29U G67A A70U | ≤ 0.5
68 | U2C U35A C55A C66A | 0.521
69 | U2G A14C C30U U54G C55A | ≤ 0.5
70 | U2G A21G A40G | ≤ 0.5
71 | U2C C4U A70C | 0.733
72 | U2C G25A A42U C55G | ≤ 0.5

Row | Variant | yeast fitness
73 | U2C U19C U54A A69C | ≤ 0.5
74 | U2C G48A | 0.928
75 | U2C U19G A69C | 0.543
76 | U2C G63A | 0.799
77 | U2G C11A C30A A57U | ≤ 0.5
78 | U2C U3A C31G U35A | ≤ 0.5
79 | U2C G10C A40C G52C G67A | ≤ 0.5
80 | U2G A14U | 0.502
81 | U2C G10A G12A G18C C33U A69C | ≤ 0.5
82 | U2C G9U A20C A57G A65C | ≤ 0.5
83 | U2G A45U C66U | 0.555
84 | U2C G25C A36U G38A | ≤ 0.5
85 | U2C U7G U32A U59A | 0.501
86 | U2C G10C C24A C31U A36C A43C C55A | 0.546
87 | U2C G50C C60G | ≤ 0.5
88 | U2C C11G A37G G51C A57G | 0.632
89 | U2C U35G A40C | 0.587
90 | U2C A57G C66G | ≤ 0.5
91 | U2C C24G A42U G67A | ≤ 0.5
92 | U2C G23C C55G | 0.553
93 | U2C G10C A21G | ≤ 0.5
94 | U2C C11A | ≤ 0.5
95 | U2G C11U G23A | ≤ 0.5
96 | U2C G48A C60U | ≤ 0.5

Row | Variant | yeast fitness
97 | U2C C22U G38C C46U | ≤ 0.5
98 | U2C G12A C24A U28A A42C U47G C49G | 0.582
99 | U2C U13C C22G U26A C31U A42C G50C U64A C66U G68C | ≤ 0.5
100 | U2C G12A A36U C62G | ≤ 0.5
101 | U2G C4U G56A C61A C62U A65U A69C | ≤ 0.5
102 | U2C C4A G17A C60G | ≤ 0.5
103 | U2C U7A C22A A36U A45U C60U C62U C66U | 0.541
104 | U2C C24U A70C | 0.708
105 | U2C C24G U26A C31G | 0.639
106 | U2C G6A A42C C66U | ≤ 0.5
107 | U2C C30U C33U | 0.512
108 | U2C C4U G25C C29U G68A | ≤ 0.5
109 | U2C G6A G23A C27U A45C C60A | 0.605
110 | U2G C11U A40U C49A | 0.523
111 | U2C C24U G44C | ≤ 0.5
112 | U2C C33U C61G | ≤ 0.5
113 | U2C G6A C61G | ≤ 0.5
114 | U2C U28A G52A | ≤ 0.5
115 | U2G C11G A20G C24U C31G | 0.615
116 | U2C U32G | 0.674
117 | U2C U28A G67A | ≤ 0.5
118 | U2C U16C C27G G68A | ≤ 0.5
119 | U2C C4A U8C G18C U35C G63A | ≤ 0.5
120 | U2C C11U A21C U26C C49U A57U | ≤ 0.5

Row | Variant | yeast fitness
121 | U2C C4U U47A | 0.525
122 | U2C C5A | 0.845
123 | U2C C4U | 0.969
124 | U2G C5U A21C G48A G50C | ≤ 0.5
125 | U2C A42U | 0.937
126 | U2C A42C | 0.914
127 | U2C A42G | 0.821
128 | U2C U28C C34U | ≤ 0.5
129 | U2C C11A C22G U54C G56A | ≤ 0.5
130 | U2G C5A G10C | ≤ 0.5
131 | U2C U8A G38C C60A | ≤ 0.5
132 | U2C C29U A37G C66U | 0.578
133 | U2C C4U C33A G41C C60U A65U A69U | ≤ 0.5
134 | U2C G23C C31G C33U A42G G67U | ≤ 0.5
135 | U2G C11U A40G G50C | ≤ 0.5
136 | U2C U8G G23A C24G G44A | ≤ 0.5
137 | U2C C33U A42G G44C | ≤ 0.5
138 | U2C C4A U28C G44C | 0.601
139 | U2C U16C C27G C55U U59G | ≤ 0.5
140 | U2C C30G C33A | ≤ 0.5
141 | U2C G6C | 0.861
142 | U2C C61U A65G | 0.711
143 | U2C G17A A37C | 0.791
144 | U2C C5A C29G G48A A69U | ≤ 0.5

Row | Variant | yeast fitness
145 | U2C U13A C61U | ≤ 0.5
146 | U2C C31A A70U | 0.76
147 | U2C G12C A40C | ≤ 0.5
148 | U2C G9U C61G | ≤ 0.5
149 | U2C U3C A45G C61A | ≤ 0.5
150 | U2C G17A A43C C49U U54A G56C A65U A70C | ≤ 0.5
151 | U2C G23A G38A G56C C61U | ≤ 0.5
152 | U2G C4U C29G | ≤ 0.5
153 | U2G C4A C22U U28G A42U C62U A70U | ≤ 0.5
154 | U2C G23C C31G C33U A42G G52C A70G | ≤ 0.5
155 | U2C G18C A21G C27A C30U G38A | ≤ 0.5
156 | U2G C4A U16C C31U A70U | ≤ 0.5
157 | U2C C61U G68A | ≤ 0.5
158 | U2C C5U U54C | ≤ 0.5
159 | U2G A42C U47A A65U | ≤ 0.5
160 | U2C C11A C22G G41A A43C G51C C66U G67C | ≤ 0.5
161 | U2C C11A C22G G41A A43C G51C C66U G67U | 0.584
162 | U2C C27U A43G G56A | ≤ 0.5
163 | U2G C11U G23A C46U U54A | ≤ 0.5
164 | U2G A37C G41A C49U C60G | 0.51
165 | U2G A40C G63A G68C | ≤ 0.5
166 | U2C U47A U53A | ≤ 0.5
167 | U2C C11U G56C C62U | ≤ 0.5
